Read-outs that look alike come from different tables or passages of the source.
Key:
[1] = test system: Huh-7 cells; experiment: CCK-8 cell viability and IC50 measurement, Huh-7; assay type: cell-based, human; conditions: read-out: IC50 Huh-7
Method in brief: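 Huh-7 cells (ATCC) in DMEM or RPMI 1640 with 10% FBS, 37°C, 5% CO2; seeded 3 × 10^3 cells/well and left to adhere overnight. […] CCK-8 added for 1 h, A450 read. Viability as % of control; IC50 from inhibition by nonlinear regression. n > 5; mean ± SE.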

[2] = test system: Huh-7 cells; experiment: Apoptosis assay; assay type: cell-based, human; conditions: 5, 10, 20 μM, 72h
[3] = test system: Huh-7 cells; experiment: RT-PCR gene expression analysis; assay type: cell-based, human; conditions: 10 μM, 72 h
Method in brief: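 Huh-7 cells in 12-well plates were treated with 10 μM test compound for 72 h. Total RNA was extracted with TRIzol, and gene expression was measured by SYBR Green real-time PCR using specific primer pairs.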

[4] = test system: Huh-7 cells; experiment: Live and dead cell staining; assay type: cell-based, human; conditions: 5, 10, 20 μM, 24h
Method in brief: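 Huh-7 cells seeded at 3 × 10^3 cells/well and incubated overnight. Treated with test compound at 0, 5, 10 or 20 μM for 24 h, then stained with Calcein-AM and PI for 1 h in the dark and imaged by fluorescence confocal microscopy. 5–6 replicates per group.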

[5] = test system: Huh-7 cells; experiment: DNA damage staining; assay type: cell-based, human; conditions: 5, 10, 20 μM, 24h
Method in brief: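 Huh-7 cells seeded at 3 × 10^3 cells/well and exposed to test compound at 0, 5, 10 or 20 μM for 24 h. Stained with a DNA damage detection kit (nuclei blue, DNA-damaged cells green), then imaged by fluorescence microscopy. 5–6 replicates per group.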

[6] = test system: Huh-7 cells; experiment: Autophagy staining assay; assay type: cell-based, human; conditions: 5, 10, 20 μM, 24 h, MDC probe
Method in brief: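 Huh-7 cells were seeded at 3 × 10^3 cells/well and exposed to 0, 5, 10 or 20 μM test compound for 24 h. Medium was removed, and cells were stained with monodansylcadaverine for 1 h in the dark at 37°C, then imaged by confocal microscopy. Replicates: 5–6 per group.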

[7] = test system: Huh-7 cells; experiment: Western blot protein expression analysis; assay type: cell-based, human; conditions: 10 μM, 72 h
Method in brief: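 Huh-7 cells in 12-well plates were treated with 10 μM test compound for 72 h. Whole-cell protein was extracted in RIPA buffer with protease/phosphatase inhibitors and immunoblotted for γH2AX, caspase-3, caspase-9, PARP, cyclin D, cyclin E, LC3 and β-actin. Six replicates per group; mean ± SEM, two-tailed t-test.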

[8] = test system: Female KM mice; experiment: Acute oral toxicity test; assay type: in vivo; conditions: 500 mg/kg, intragastric administration
Method in brief: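 Female Kunming mice (SPF, 8 weeks), acclimated 7 days with free water on a 12 h light/dark cycle; 6 per group. Test compound at 500 mg/kg given intragastrically in 5% DMSO + 40% PEG300 + 1% Tween 80 + 54% saline; controls received an equal volume of vehicle. Body weight and appearance were followed for 14 days. Heart, liver, spleen, lungs and kidneys were then weighed for organ coefficients and examined by H&E histology.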

[9] = molecular target: MET receptor tyrosine kinase (RTK); conditions: read-out: IC50 MET receptor tyrosine kinase; cited from earlier work
[10] = test system: ABHD6; conditions: cited from earlier work

O=C(NCc1cn(Cc2cccc(Cl)c2)nn1)Nc1ccc(Cl)cc1 [Compound 7b, 1-((1-(3-Chlorobenzyl)-1H-1,2,3-Triazol-4-Yl)methyl)-3-(4-Chlorophenyl)urea]
IC50 ([1]; Homo sapiens, Huh-7, 72 h): > 50 µM

O=C(NCc1cn(Cc2ccc(Br)cc2)nn1)Nc1ccccc1Br [Compound 7e, 1-((1-(4-Bromobenzyl)-1H-1,2,3-Triazol-4-Yl)methyl)-3-(2-Bromophenyl)urea]
IC50 ([1]; Homo sapiens, Huh-7, 72 h): > 50 µM

O=C(Nc1ccc(Cl)cc1)Nc1ccc(-c2cn(Cc3cccc(Cl)c3)nn2)cc1 [Compound 5b, 1-(4-(1-(3-Chlorobenzyl)-1H-1,2,3-Triazol-4-Yl)phenyl)-3-(4-Chlorophenyl)urea]
IC50 ([1]; Homo sapiens, Huh-7, 72 h): > 50 µM

O=C(NCc1cn(Cc2ccc(Cl)cc2)nn1)Nc1ccccc1Br [Compound 7d, 1-(2-Bromophenyl)-3-((1-(4-Chlorobenzyl)-1H-1,2,3-Triazol-4-Yl)methyl)urea]
IC50 ([1]; Homo sapiens, Huh-7, 72 h): > 50 µM

O=C(Nc1ccc(Cl)cc1)Nc1ccc(-c2cn(Cc3ccc(Cl)cc3)nn2)cc1 [Compound 5a, 1-(4-(1-(4-Chlorobenzyl)-1H-1,2,3-Triazol-4-Yl)phenyl)-3-(4-Chlorophenyl)urea]
IC50 ([1]; Homo sapiens, Huh-7, 72 h): > 50 µM

O=C(Nc1cccc(-c2cn(Cc3ccc(Br)cc3)nn2)c1)Nc1ccccc1Br [Compound 3e, 1-(3-(1-(4-Bromobenzyl)-1H-1,2,3-Triazol-4-Yl)phenyl)-3-(2-Bromophenyl)urea]
apoptotic cells [2]: dose-dependent increases in apoptotic cells
IC50 ([1]; Homo sapiens, Huh-7, 72 h): 12.2 ± 1.31 µM
DNA damaged genes and autophagy genes (mRNA) [3]: not changed
expression of Bcl2 (mRNA) [3]: increased largely
expression of Gpx4 and TNFa (mRNA) [3]: also increased
Dead and living cells staining [4]: dead cells were increased significantly in a dose-dependent manner
DNA damage [5]: significantly stimulated DNA damage in a concentration-dependent manner
autophagosome in tumor cells [6]: increased dramatically
H2AX protein expression [7]: significantly increased

O=C(Nc1ccc(Cl)cc1)Nc1cccc(-c2cn(Cc3ccc(Br)cc3)nn2)c1 [Compound 3c, 1-(3-(1-(4-Bromobenzyl)-1H-1,2,3-Triazol-4-Yl)phenyl)-3-(4-Chlorophenyl)urea]
apoptotic cells [2]: dose-dependent increases in apoptotic cells
mortality ([8]; 14-day observation, female KM mice): no mortality
body weight vs vehicle control group ([8]; 14 days, all time points): no statistically significant differences
organ coefficient and histopathological assessments of major organs ([8]; cardiac, hepatic, splenic, pulmonary, renal tissues): no detectable toxicological alterations
IC50 ([1]; Homo sapiens, Huh-7, 72 h): 10.2 ± 1.32 µM
expression of Keap1 (mRNA) [3]: upregulated
expression of oxidative stress genes Nrf2, Gpx4, TNFa (mRNA) [3]: no significant changes
expressions of p53, p21, H2AX, Bcl2, caspase6, caspase7, ATG5 and ATG7 (mRNA) [3]: did not influence
Dead and living cells staining [4]: dead cells were increased significantly in a dose-dependent manner
DNA damage [5]: significantly stimulated DNA damage in a concentration-dependent manner
autophagosome in tumor cells [6]: increased dramatically

O=C(NCCN1CCOCC1)Nc1nc2ccc(Sc3nnc4ccc(-c5ccc(F)cc5)nn34)cc2s1 [II]
IC50 [9]: 0.0042 µM

O=C(c1cccc(-c2ccc(-c3cn(C(=O)N4CCCCC4c4ccccc4)nn3)cc2)c1)N1CCCCC1 (stereo not drawn) [KT185]
in vivo selectivity [10]: exceptional in vivo selectivity

O=C(Nc1ccc(Cl)cc1)Nc1ccc(-c2cn(Cc3ccc(Br)cc3)nn2)cc1 [Compound 5c, 1-(4-(1-(4-Bromobenzyl)-1H-1,2,3-Triazol-4-Yl)phenyl)-3-(4-Chlorophenyl)urea]
IC50 ([1]; Homo sapiens, Huh-7, 72 h): > 50 µM

O=C(Nc1ccc(-c2cn(Cc3ccc(Br)cc3)nn2)cc1)Nc1ccccc1Br [Compound 5e, 1-(4-(1-(4-Bromobenzyl)-1H-1,2,3-Triazol-4-Yl)phenyl)-3-(2-Bromophenyl)urea]
IC50 ([1]; Homo sapiens, Huh-7, 72 h): > 50 µM

O=c1[nH]cc(F)c(=O)[nH]1 [Compound 5-FU, reference compound]
IC50 ([1]; 72-hour exposure, CCK-8): 39 ± 0.56 µM

O=C(Nc1ccc(-c2cn(Cc3ccc(Cl)cc3)nn2)cc1)Nc1ccccc1Br [Compound 5d, 1-(2-Bromophenyl)-3-(4-(1-(4-Chlorobenzyl)-1H-1,2,3-Triazol-4-Yl)phenyl)urea]
IC50 ([1]; Homo sapiens, Huh-7, 72 h): > 50 µM

O=C(NCc1cn(Cc2ccc(Br)cc2)nn1)Nc1ccc(Cl)cc1 [Compound 7c, 1-((1-(4-Bromobenzyl)-1H-1,2,3-Triazol-4-Yl)methyl)-3-(4-Chlorophenyl)urea]
IC50 ([1]; Homo sapiens, Huh-7, 72 h): > 50 µM

O=C(NCc1cn(Cc2ccc(Cl)cc2)nn1)Nc1ccc(Cl)cc1 [Compound 7a, 1-((1-(4-Chlorobenzyl)-1H-1,2,3-Triazol-4-Yl)methyl)-3-(4-Chlorophenyl)urea]
IC50 ([1]; Homo sapiens, Huh-7, 72 h): > 50 µM

— article PMC12554292 (Drug Design, Development and Therapy, 2025)
